Measured values: ChEMBL document CHEMBL1138477, “8-(4-Methoxyphenyl)pyrazolo[1,5-a]-1,3,5-triazines: selective and centrally active corticotropin-releasing factor receptor-1 (CRF1) antagonists” (J Med Chem, 2009)
Activity calls are given as the source filed them. No cut-off for these calls is given here.

How the values were obtained:
[1] = target: T1, Corticotropin-releasing factor receptor 1 (Rattus norvegicus, UniProt P35353); experiment: Antagonist activity at CRF1 receptor in rat brain homogenates assessed as inhibition of CRF-stimulted cAMP production; assay type: functional, tissue-based
T1 sequence (P35353 whole entry): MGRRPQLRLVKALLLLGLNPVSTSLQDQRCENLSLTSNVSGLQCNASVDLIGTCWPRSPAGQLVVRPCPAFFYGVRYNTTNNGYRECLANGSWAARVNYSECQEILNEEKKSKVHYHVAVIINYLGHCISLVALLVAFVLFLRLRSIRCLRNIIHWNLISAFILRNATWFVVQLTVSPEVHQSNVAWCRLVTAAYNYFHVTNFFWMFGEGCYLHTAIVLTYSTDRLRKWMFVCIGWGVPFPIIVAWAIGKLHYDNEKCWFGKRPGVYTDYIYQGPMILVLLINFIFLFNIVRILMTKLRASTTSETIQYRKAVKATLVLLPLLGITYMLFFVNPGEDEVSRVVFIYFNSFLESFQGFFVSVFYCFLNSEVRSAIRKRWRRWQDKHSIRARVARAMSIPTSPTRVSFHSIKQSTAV
In short: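 Rat cortical homogenate (0.8 mg original wet weight tissue) incubated 10 min at 37 °C in 100 mM Tris-HCl pH 7.4, 10 mM MgCl2, 0.4 mM EGTA, 0.1% BSA, 1 mM IBMX, creatine phosphate/phosphocreatine kinase, 100 nM ovine-CRF; started with 1 mM ATP/[32P]ATP; [32P]cAMP separated on Dowex and alumina columns, [3H]cAMP recovery marker; n = 3.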

[2] = target: T2, Corticotropin-releasing factor receptor 1 (Rattus norvegicus) (UniProt P35353); experiment: Agonist activity at CRF1 receptor in rat brain homogenates assessed as CRF-stimulted cAMP production; assay type: functional, tissue-based
T2 sequence (whole entry): T1 sequence (P35353 whole entry)

[3] = target: T3, Corticotropin-releasing factor receptor 1 (Homo sapiens, UniProt P34998); experiment: Binding affinity to CRF1 receptor in human IMR32 cells; assay type: cell-based, IMR-32
T3 sequence (P34998 whole entry): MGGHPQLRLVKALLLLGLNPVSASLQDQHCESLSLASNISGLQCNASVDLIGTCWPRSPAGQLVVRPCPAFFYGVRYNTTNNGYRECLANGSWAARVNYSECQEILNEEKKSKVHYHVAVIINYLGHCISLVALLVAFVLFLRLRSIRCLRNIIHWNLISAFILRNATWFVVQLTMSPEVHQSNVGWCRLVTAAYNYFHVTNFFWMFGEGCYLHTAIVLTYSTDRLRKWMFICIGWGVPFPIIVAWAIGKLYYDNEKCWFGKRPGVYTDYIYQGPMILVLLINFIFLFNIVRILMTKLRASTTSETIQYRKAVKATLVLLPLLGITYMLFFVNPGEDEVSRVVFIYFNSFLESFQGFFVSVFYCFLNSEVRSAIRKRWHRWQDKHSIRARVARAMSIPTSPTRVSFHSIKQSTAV

[4] = target: T4, Corticotropin-releasing factor-binding protein (Homo sapiens, UniProt P24387); experiment: Binding affinity to human recombinant CRF binding protein
T4 sequence (P24387 whole entry): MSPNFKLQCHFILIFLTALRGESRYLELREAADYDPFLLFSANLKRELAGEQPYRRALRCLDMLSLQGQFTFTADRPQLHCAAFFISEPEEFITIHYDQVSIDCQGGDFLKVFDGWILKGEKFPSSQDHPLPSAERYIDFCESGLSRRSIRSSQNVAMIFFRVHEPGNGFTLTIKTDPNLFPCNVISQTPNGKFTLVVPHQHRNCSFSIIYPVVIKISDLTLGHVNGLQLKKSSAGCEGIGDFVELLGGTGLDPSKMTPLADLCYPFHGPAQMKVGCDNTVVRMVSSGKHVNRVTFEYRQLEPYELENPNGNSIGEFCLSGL

[5] = target: T5, Corticotropin-releasing factor receptor 2 (Homo sapiens, UniProt Q13324); experiment: Binding affinity to human CRF2alpha receptor
T5 sequence (Q13324 whole entry): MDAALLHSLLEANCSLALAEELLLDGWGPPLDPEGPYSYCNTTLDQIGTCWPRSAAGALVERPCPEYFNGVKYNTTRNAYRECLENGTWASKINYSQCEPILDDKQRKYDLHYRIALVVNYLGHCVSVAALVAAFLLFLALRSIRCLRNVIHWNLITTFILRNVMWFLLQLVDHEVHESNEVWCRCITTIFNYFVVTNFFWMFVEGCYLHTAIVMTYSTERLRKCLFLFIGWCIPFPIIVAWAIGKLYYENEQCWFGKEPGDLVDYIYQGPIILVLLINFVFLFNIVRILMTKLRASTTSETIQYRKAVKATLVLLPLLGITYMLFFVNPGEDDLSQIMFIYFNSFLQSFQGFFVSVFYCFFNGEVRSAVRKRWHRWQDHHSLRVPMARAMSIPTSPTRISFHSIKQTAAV

[6] = target: T6, Corticotropin-releasing factor receptor 2 (Homo sapiens) (UniProt Q13324); experiment: Antagonist activity at human cloned CRF2alpha receptor expressed in HEK293 cells; assay type: functional, cell-based
T6 sequence (whole entry): T5 sequence (Q13324 whole entry)

[7] = target: T7, Alpha-1A adrenergic receptor (Homo sapiens, UniProt P35348); experiment: Binding affinity to adrenergic Alpha-1A receptor
T7 sequence (P35348 whole entry): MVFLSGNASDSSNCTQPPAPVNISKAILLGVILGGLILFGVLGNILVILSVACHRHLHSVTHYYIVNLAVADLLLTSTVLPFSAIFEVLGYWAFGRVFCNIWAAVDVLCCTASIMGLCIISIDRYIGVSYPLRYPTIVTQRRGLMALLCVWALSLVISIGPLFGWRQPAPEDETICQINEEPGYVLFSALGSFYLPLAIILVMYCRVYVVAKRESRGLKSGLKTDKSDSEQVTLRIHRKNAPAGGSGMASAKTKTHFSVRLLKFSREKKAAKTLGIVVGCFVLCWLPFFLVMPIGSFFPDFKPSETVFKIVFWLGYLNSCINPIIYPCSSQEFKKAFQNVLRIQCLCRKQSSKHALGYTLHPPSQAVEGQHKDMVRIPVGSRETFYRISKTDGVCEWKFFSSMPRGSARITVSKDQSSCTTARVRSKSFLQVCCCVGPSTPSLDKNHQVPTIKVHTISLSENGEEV

Canis familiaris = experiment: Hepatic blood flow in iv dosed Beagle dog; assay type: ADME, organism-based, Canis lupus familiaris, Liver; conditions: in vivo
Vasopressin V1a receptor = Vasopressin V1a receptor (Homo sapiens, UniProt P37288); experiment: Binding affinity to vasopressin V1 receptor
Sequence of Vasopressin V1a receptor (P37288 whole entry): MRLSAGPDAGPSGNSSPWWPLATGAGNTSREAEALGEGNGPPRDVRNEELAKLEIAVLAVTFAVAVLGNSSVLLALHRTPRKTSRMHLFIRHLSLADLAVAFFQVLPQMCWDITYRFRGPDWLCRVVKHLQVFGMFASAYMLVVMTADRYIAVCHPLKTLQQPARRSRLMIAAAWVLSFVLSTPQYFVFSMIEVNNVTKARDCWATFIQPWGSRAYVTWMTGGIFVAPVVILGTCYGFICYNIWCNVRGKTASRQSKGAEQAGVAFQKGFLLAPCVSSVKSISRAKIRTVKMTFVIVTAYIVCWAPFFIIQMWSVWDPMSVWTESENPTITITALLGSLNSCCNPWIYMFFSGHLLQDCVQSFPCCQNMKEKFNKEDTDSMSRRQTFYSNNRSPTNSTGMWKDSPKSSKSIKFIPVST

## COCCN(CCOC)c1nc(C)nc2c(-c3cc(C)c(OC)cc3C)c(C)nn12
[1]
  IC50: 38 nM
[2]
  Activity: inactive
[3]
  IC50: 15.2 nM
[4]
  IC50: > 1000 nM
[5]
  IC50: > 1000 nM
[6]
  Activity: inactive
[7]
  IC50: > 1000 nM
Canis familiaris
  QH: 31 mL/min/kg
Vasopressin V1a receptor
  IC50: > 1000 nM

## COCCN(CCOC)c1nc(C)nc2c(-c3ccc(OC)cc3C)c(C)nn12
[1]
  IC50: 66 nM
[2]
  Activity: inactive
[3]
  IC50: 4.7 nM
[4]
  IC50: > 1000 nM
[5]
  IC50: > 1000 nM
[6]
  Activity: inactive
[7]
  IC50: > 1000 nM
Canis familiaris
  QH: 31 mL/min/kg
Vasopressin V1a receptor
  IC50: > 1000 nM

## CCC(CC)Nc1nc(C)nc2c(-c3cc(F)c(OC)cc3Cl)c(C)nn12
[1]
  IC50: 36 nM
[2]
  Activity: inactive
[3]
  IC50: 1.2 nM
[4]
  IC50: > 1000 nM
[5]
  IC50: > 1000 nM
[6]
  Activity: inactive
[7]
  IC50: > 1000 nM
Vasopressin V1a receptor
  IC50: > 1000 nM

## CC[C@@H](C)Nc1nc(C)nc2c(-c3c(C)cc(OC)cc3OC)c(C)nn12
[1]
  IC50: 110 nM
[2]
  Activity: inactive
[3]
  IC50: 3.4 nM
[4]
  IC50: > 1000 nM
[5]
  IC50: > 1000 nM
[6]
  Activity: inactive
[7]
  IC50: > 1000 nM
Canis familiaris
  QH: 31 mL/min/kg
Vasopressin V1a receptor
  IC50: > 1000 nM
